In ChEMBL document CHEMBL2062435, “Synthesis and in vitro antibacterial activity of gemifloxacin derivatives containing a substituted benzyloxime moiety” (2012):

How the values were obtained:
Type in all cases: functional
[1] = test system: Staphylococcus aureus; assay: Antimicrobial activity against Staphylococcus aureus ATCC […] after 18-24 hrs by two-fold serial dilution method
In short: (§1)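 Agar-medium twofold serial dilution against Gram-positive and Gram-negative strains; MIC taken as the lowest compound concentration giving complete inhibition of bacterial growth after incubation at 35 °C for 18-24 h.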

[2] = test system: Staphylococcus aureus; assay: Antimicrobial activity against extended spectrum beta-lactamases-producing methicillin-resistant Staphylococcus aureus 10-11 after 18-24 hrs by two-fold serial dilution method
In short: (§2)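 Agar twofold serial dilution MIC against clinical isolates. MIC was taken as the lowest concentration giving complete inhibition of bacterial growth after incubation at 35 °C for 18-24 h.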

[3] = test system: Staphylococcus aureus; assay: Antimicrobial activity against extended spectrum beta-lactamases-producing methicillin-resistant Staphylococcus aureus 10-15 after 18-24 hrs by two-fold serial dilution method; in short: as §2
[4] = test system: Staphylococcus aureus; assay: Antimicrobial activity against extended spectrum beta-lactamases-producing methicillin-sensitive Staphylococcus aureus 10-13 after 18-24 hrs by two-fold serial dilution method; in short: as §1
[5] = test system: Staphylococcus aureus; assay: Antimicrobial activity against extended spectrum beta-lactamases-producing methicillin-sensitive Staphylococcus aureus 10-14 after 18-24 hrs by two-fold serial dilution method; in short: as §1
[6] = test system: Staphylococcus epidermidis; assay: Antimicrobial activity against extended spectrum beta-lactamases-producing methicillin-resistant Staphylococcus epidermidis 10-10 after 18-24 hrs by two-fold serial dilution method; in short: as §2
[7] = test system: Staphylococcus epidermidis; assay: Antimicrobial activity against extended spectrum beta-lactamases-producing methicillin-resistant Staphylococcus epidermidis 10-13 after 18-24 hrs by two-fold serial dilution method; in short: as §2
[8] = test system: Staphylococcus epidermidis; assay: Antimicrobial activity against extended spectrum beta-lactamases-producing methicillin-sensitive Staphylococcus epidermidis 10-11 after 18-24 hrs by two-fold serial dilution method; in short: as §1
[9] = test system: Staphylococcus epidermidis; assay: Antimicrobial activity against extended spectrum beta-lactamases-producing methicillin-sensitive Staphylococcus epidermidis 10-13 after 18-24 hrs by two-fold serial dilution method; in short: as §1
[10] = test system: Staphylococcus epidermidis; assay: Antimicrobial activity against extended spectrum beta-lactamases-producing methicillin-sensitive Staphylococcus epidermidis 10-15 after 18-24 hrs by two-fold serial dilution method; in short: as §1
[11] = test system: Enterococcus faecalis; assay: Antimicrobial activity against Enterococcus faecalis 10-5 after 18-24 hrs by two-fold serial dilution method; in short: as §1
[12] = test system: Enterococcus faecalis; assay: Antimicrobial activity against Enterococcus faecalis 10-6 after 18-24 hrs by two-fold serial dilution method; in short: as §1
[13] = test system: Enterococcus faecalis; assay: Antimicrobial activity against Enterococcus faecalis 10-7 after 18-24 hrs by two-fold serial dilution method; in short: as §1
[14] = test system: Enterococcus faecium; assay: Antimicrobial activity against Enterococcus faecium 10-5 after 18-24 hrs by two-fold serial dilution method; in short: as §1
[15] = test system: Enterococcus faecium; assay: Antimicrobial activity against Enterococcus faecium 10-9 after 18-24 hrs by two-fold serial dilution method; in short: as §1
[16] = test system: Streptococcus pneumoniae; assay: Antimicrobial activity against extended spectrum beta-lactamases-producing Streptococcus pneumoniae 10-1 after 18-24 hrs by two-fold serial dilution method; in short: as §1
[17] = test system: Streptococcus pneumoniae; assay: Antimicrobial activity against extended spectrum beta-lactamases-producing Streptococcus pneumoniae 10-4 after 18-24 hrs by two-fold serial dilution method; in short: as §1
[18] = test system: Escherichia coli; assay: Antimicrobial activity against Escherichia coli ATCC 25922 after 18-24 hrs by two-fold serial dilution method; in short: as §1
[19] = test system: Escherichia coli; assay: Antimicrobial activity against Escherichia coli 10-1 after 18-24 hrs by two-fold serial dilution method; in short: as §1
[20] = test system: Escherichia coli; assay: Antimicrobial activity against Escherichia coli 10-2 after 18-24 hrs by two-fold serial dilution method; in short: as §1
[21] = test system: Escherichia coli; assay: Antimicrobial activity against extended spectrum beta-lactamases-producing Escherichia coli 10-2 after 18-24 hrs by two-fold serial dilution method; in short: as §1
[22] = test system: Escherichia coli; assay: Antimicrobial activity against Escherichia coli 10-3 after 18-24 hrs by two-fold serial dilution method; in short: as §1
[23] = test system: Escherichia coli; assay: Antimicrobial activity against extended spectrum beta-lactamases-producing Escherichia coli 10-3 after 18-24 hrs by two-fold serial dilution method; in short: as §1
[24] = test system: Escherichia coli; assay: Antimicrobial activity against extended spectrum beta-lactamases-producing Escherichia coli 10-4 after 18-24 hrs by two-fold serial dilution method; in short: as §1
[25] = test system: Klebsiella pneumoniae; assay: Antimicrobial activity against extended spectrum beta-lactamases-producing Klebsiella pneumoniae 10-1 after 18-24 hrs by two-fold serial dilution method; in short: as §1
[26] = test system: Klebsiella pneumoniae; assay: Antimicrobial activity against Klebsiella pneumoniae 10-2 after 18-24 hrs by two-fold serial dilution method; in short: as §1
[27] = test system: Klebsiella pneumoniae; assay: Antimicrobial activity against extended spectrum beta-lactamases-producing Klebsiella pneumoniae 10-2 after 18-24 hrs by two-fold serial dilution method; in short: as §1
[28] = test system: Klebsiella pneumoniae; assay: Antimicrobial activity against Klebsiella pneumoniae 10-3 after 18-24 hrs by two-fold serial dilution method; in short: as §1
[29] = test system: Klebsiella pneumoniae; assay: Antimicrobial activity against extended spectrum beta-lactamases-producing Klebsiella pneumoniae 10-3 after 18-24 hrs by two-fold serial dilution method; in short: as §1
[30] = test system: Klebsiella pneumoniae; assay: Antimicrobial activity against Klebsiella pneumoniae 10-4 after 18-24 hrs by two-fold serial dilution method; in short: as §1
[31] = test system: Pseudomonas aeruginosa; assay: Antimicrobial activity against Pseudomonas aeruginosa 10-12 after 18-24 hrs by two-fold serial dilution method; in short: as §1
[32] = test system: Pseudomonas aeruginosa; assay: Antimicrobial activity against extended spectrum beta-lactamases-producing Pseudomonas aeruginosa 10-5 after 18-24 hrs by two-fold serial dilution method; in short: as §1
[33] = test system: Pseudomonas aeruginosa; assay: Antimicrobial activity against extended spectrum beta-lactamases-producing Pseudomonas aeruginosa 10-9 after 18-24 hrs by two-fold serial dilution method; in short: as §1
[34] = test system: Pseudomonas aeruginosa; assay: Antimicrobial activity against extended spectrum beta-lactamases-producing Pseudomonas aeruginosa 10-15 after 18-24 hrs by two-fold serial dilution method; in short: as §1
[35] = test system: Pseudomonas aeruginosa; assay: Antimicrobial activity against extended spectrum beta-lactamases-producing Pseudomonas aeruginosa 10-18 after 18-24 hrs by two-fold serial dilution method; in short: as §1
[36] = test system: Pseudomonas aeruginosa; assay: Antimicrobial activity against extended spectrum beta-lactamases-producing Pseudomonas aeruginosa 10-20 after 18-24 hrs by two-fold serial dilution method; in short: as §1

## COc1ccc(CO/N=C2\CN(c3nc4c(cc3F)c(=O)c(C(=O)O)cn4C3CC3)CC2CN)cc1.CS(=O)(=O)O (racemic)
[1]
  MIC: 0.015 µg/mL
[2]
  MIC: 1 µg/mL
[3]
  MIC: 0.25 µg/mL
[4]
  MIC: 0.015 µg/mL
[5]
  MIC: 0.03 µg/mL
[6]
  MIC: 0.5 µg/mL
[7]
  MIC: 0.5 µg/mL
[8]
  MIC: 0.5 µg/mL
[9]
  MIC: 0.03 µg/mL
[10]
  MIC: 2 µg/mL
[11]
  MIC: 0.125 µg/mL
[12]
  MIC: 2 µg/mL
[13]
  MIC: 1 µg/mL
[14]
  MIC: 4 µg/mL
[15]
  MIC: 8 µg/mL
[16]
  MIC: 0.125 µg/mL
[17]
  MIC: 0.125 µg/mL
[18]
  MIC: 0.06 µg/mL
[19]
  MIC: 32 µg/mL
[20]
  MIC: 2 µg/mL
[21]
  MIC: 128 µg/mL
[22]
  MIC: 8 µg/mL
[23]
  MIC: 16 µg/mL
[24]
  MIC: 2 µg/mL
[25]
  MIC: 64 µg/mL
[26]
  MIC: 128 µg/mL
[27]
  MIC: 128 µg/mL
[28]
  MIC: 4 µg/mL
[29]
  MIC: 128 µg/mL
[30]
  MIC: 128 µg/mL
[31]
  MIC: 2 µg/mL
[32]
  MIC: 4 µg/mL
[33]
  MIC: 4 µg/mL
[34]
  MIC: 8 µg/mL
[35]
  MIC: 4 µg/mL
[36]
  MIC: 2 µg/mL

## COc1cc(CO/N=C2\CN(c3nc4c(cc3F)c(=O)c(C(=O)O)cn4C3CC3)CC2CN)ccc1OCc1ccccc1.CS(=O)(=O)O (racemic)
[1]
  MIC: < 0.008 µg/mL
[2]
  MIC: 4 µg/mL
[3]
  MIC: 0.5 µg/mL
[4]
  MIC: 4 µg/mL
[5]
  MIC: < 0.008 µg/mL
[6]
  MIC: 4 µg/mL
[7]
  MIC: 1 µg/mL
[8]
  MIC: 8 µg/mL
[9]
  MIC: 2 µg/mL
[10]
  MIC: 8 µg/mL
[11]
  MIC: 4 µg/mL
[12]
  MIC: 8 µg/mL
[13]
  MIC: 4 µg/mL
[14]
  MIC: 16 µg/mL
[15]
  MIC: 16 µg/mL
[16]
  MIC: 4 µg/mL
[17]
  MIC: 16 µg/mL
[18]
  MIC: 2 µg/mL
[19]
  MIC: > 128 µg/mL
[20]
  MIC: 16 µg/mL
[21]
  MIC: > 128 µg/mL
[22]
  MIC: > 128 µg/mL
[23]
  MIC: > 128 µg/mL
[24]
  MIC: 32 µg/mL
[25]
  MIC: > 128 µg/mL
[26]
  MIC: > 128 µg/mL
[27]
  MIC: > 128 µg/mL
[28]
  MIC: 32 µg/mL
[29]
  MIC: > 128 µg/mL
[30]
  MIC: > 128 µg/mL
[31]
  MIC: < 0.008 µg/mL
[32]
  MIC: 16 µg/mL
[33]
  MIC: 16 µg/mL
[34]
  MIC: 32 µg/mL
[35]
  MIC: 16 µg/mL
[36]
  MIC: 0.06 µg/mL

## COc1cc(Br)c(CO/N=C2\CN(c3nc4c(cc3F)c(=O)c(C(=O)O)cn4C3CC3)CC2CN)cc1OC.CS(=O)(=O)O (racemic)
[1]
  MIC: < 0.008 µg/mL
[2]
  MIC: > 128 µg/mL
[3]
  MIC: 0.125 µg/mL
[4]
  MIC: 0.03 µg/mL
[5]
  MIC: 0.5 µg/mL
[6]
  MIC: 0.5 µg/mL
[7]
  MIC: 0.25 µg/mL
[8]
  MIC: 0.5 µg/mL
[9]
  MIC: 0.03 µg/mL
[10]
  MIC: 2 µg/mL
[11]
  MIC: 1 µg/mL
[12]
  MIC: 4 µg/mL
[13]
  MIC: 2 µg/mL
[14]
  MIC: 64 µg/mL
[15]
  MIC: 64 µg/mL
[16]
  MIC: 1 µg/mL
[17]
  MIC: 0.125 µg/mL
[18]
  MIC: 0.5 µg/mL
[19]
  MIC: > 128 µg/mL
[20]
  MIC: > 128 µg/mL
[21]
  MIC: > 128 µg/mL
[22]
  MIC: > 128 µg/mL
[23]
  MIC: > 128 µg/mL
[24]
  MIC: > 128 µg/mL
[25]
  MIC: > 128 µg/mL
[26]
  MIC: > 128 µg/mL
[27]
  MIC: > 128 µg/mL
[28]
  MIC: > 128 µg/mL
[29]
  MIC: > 128 µg/mL
[30]
  MIC: > 128 µg/mL
[31]
  MIC: > 128 µg/mL
[32]
  MIC: > 128 µg/mL
[33]
  MIC: > 128 µg/mL
[34]
  MIC: > 128 µg/mL
[35]
  MIC: > 128 µg/mL
[36]
  MIC: > 128 µg/mL
